Source: PubChem (several laboratories)
A selection: hits, their analogues and other compounds. The true share with any hit is near 1.6%.
SR-BI uptake up: enhances SR-BI lipid uptake from DiI-HDL | CHO ldlA[mSR-BI] cells, DiI-HDL uptake fluorescence, 3 h; 100 = double the neutral-control signal | activation, % at 12.5 µM | hit rate 0.096% among 320,000 | AID 504775;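 active = mean replicate activation of at least 60% and every replicate at or above 60%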
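System: CHO ldlA[mSR-BI] cells / Medium: HEPES-buffered (25 mM, pH 7.4) F12 plus 0.5% BSA / Probe or stimulus: labelled HDL, 10 µg/mL / Doses: single compound concentration, delivered by pin transfer / Schedule: 3 h, 37 °C / Measured by: DiI fluorescence, bottom read / Measure: cell-associated DiI fluorescence as measure of HDL uptake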
A1 inh: inhibitors of the anti-apoptotic protein A1, read as caspase activation. MEF A1-2A-BIM cells, Caspase-Glo 3/7 luminescence, 3 h; percent of clofoctol response, vehicle zero. caspase activation, % (test concentration not listed). hit rate 0.066% among 330,000. AID 2462;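 active = over half of replicate activation scores above 10%, or exactly half above 10 with the replicate mean above 10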
H9c2 TAG inh: inhibitors of triacylglycerol accumulation | hit rate 0.66% among 230,000 | H9c2 cells, Nile Red lipid (TAG) fluorescence; cells loaded with 200 µM oleic acid | inhibition, % at 12.5 µM | AID 651582;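 active = pattern-corrected inhibition of lipid staining of at least 50% with the nuclear-stain viability signal not falling by more than 50%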
Vif inh: HIV Vif inhibition. hit rate 0.35% among 340,000. inhibition, % at 7.49 µM. HEK293T cells, Vif self-association by quenched fluorescence, imaging, 24 h; in the data active = inhibition above about 50%, passing the limit was not always enough
SR-BI DiI inh: blocks mouse SR-BI lipid uptake from DiI-HDL; Q61009; inhibition, % at 12.5 µM; ldlA[mSR-BI] CHO cells, DiI-HDL uptake fluorescence, 3 h; hit rate 0.96% among 320,000;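 active = mean replicate inhibition of at least 70% and a set share of replicates each scoring 70 or more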
Target sequence (Q61009 whole entry, looked up): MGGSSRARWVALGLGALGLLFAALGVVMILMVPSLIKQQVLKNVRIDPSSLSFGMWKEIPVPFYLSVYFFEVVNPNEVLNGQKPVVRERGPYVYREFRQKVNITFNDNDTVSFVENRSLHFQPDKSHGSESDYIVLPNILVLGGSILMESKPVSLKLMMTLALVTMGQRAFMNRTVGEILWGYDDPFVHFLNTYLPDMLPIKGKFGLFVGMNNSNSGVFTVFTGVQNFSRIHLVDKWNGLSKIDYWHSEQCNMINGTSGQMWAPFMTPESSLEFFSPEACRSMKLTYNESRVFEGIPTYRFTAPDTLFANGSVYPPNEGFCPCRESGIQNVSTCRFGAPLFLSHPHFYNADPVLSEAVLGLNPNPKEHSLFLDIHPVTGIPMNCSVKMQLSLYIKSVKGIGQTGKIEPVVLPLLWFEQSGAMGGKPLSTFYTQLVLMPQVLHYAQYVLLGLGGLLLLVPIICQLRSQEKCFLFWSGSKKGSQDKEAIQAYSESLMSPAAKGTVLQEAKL
Hits are given with their value.

What do the screens show for `CCOC(=O)c1c(C2CC2)csc1NC(=O)COC(=O)CCS(=O)(=O)c1ccc(C)cc1`?
SR-BI uptake up: inactive; A1 inh: inactive; Vif inh: inactive; SR-BI DiI inh: inactive

How did CN(C)c1ccc(C2CC(=O)OC3=C2C(=O)CC(C)(C)C3)cc1 (configuration not stated) do in these assays?
SR-BI uptake up: 67.6; A1 inh: inactive; H9c2 TAG inh: inactive; Vif inh: inactive; SR-BI DiI inh: inactive

How did CCOC(=O)c1csc(NC(=O)c2ccc(OC)c(OC)c2)n1 do in these assays?
SR-BI uptake up: inactive; A1 inh: inactive; Vif inh: inactive; SR-BI DiI inh: 77.4

Results for Nc1ccc(C(=O)Nc2nc3ccccc3s2)cc1 ?
SR-BI uptake up: inactive; A1 inh: inactive; H9c2 TAG inh: inactive; Vif inh: inactive; SR-BI DiI inh: inactive

What do the screens show for `Cc1cc(/C=N/NC(N)=S)c(C)n1-c1ccc(Cl)c(Cl)c1`?
SR-BI uptake up: inactive; A1 inh: inactive; H9c2 TAG inh: inactive; Vif inh: inactive; SR-BI DiI inh: 81

How did Cc1ccc(S(=O)(=O)N(CC(=O)NCC2CCCO2)C2CCCCC2)cc1 (configuration not stated) do in these assays?
SR-BI uptake up: inactive; A1 inh: inactive; Vif inh: inactive; SR-BI DiI inh: inactive

What do the screens show for `COc1ccc(NC(=O)N2CCC(n3cnc4ccccc43)CC2)cc1`?
SR-BI uptake up: inactive; A1 inh: inactive; H9c2 TAG inh: inactive; Vif inh: inactive; SR-BI DiI inh: inactive

What do the screens show for `O=C(N/N=C/c1ccc(O)cc1O)c1ccc(CN2C(=O)c3cccc4cccc2c34)cc1`?
SR-BI uptake up: inactive; A1 inh: inactive; H9c2 TAG inh: inactive; Vif inh: inactive; SR-BI DiI inh: 124

Results for Cc1cc(C)c(S(=O)(=O)N2CCCC(C(=O)NCc3ccncc3)C2)c(C)c1 (configuration not stated) ?
SR-BI uptake up: inactive; A1 inh: inactive; H9c2 TAG inh: inactive; Vif inh: inconclusive; SR-BI DiI inh: inactive

What do the screens show for `COc1ccc(/C=N/NC(=O)c2cccnc2)cc1CSc1ccccn1`?
SR-BI uptake up: inactive; A1 inh: inactive; H9c2 TAG inh: inactive; Vif inh: inactive; SR-BI DiI inh: inactive

What do the screens show for `COc1ccc(O)c(CN2CCC(n3nccc3NC(=O)C3CCCC3)CC2)c1`?
SR-BI uptake up: inactive; A1 inh: inactive; H9c2 TAG inh: inactive; Vif inh: inactive; SR-BI DiI inh: inactive

How did COc1cccc(CNc2ccc3[nH]c(=O)[nH]c3c2)c1OCc1ccc(F)cc1 do in these assays?
SR-BI uptake up: inactive; A1 inh: inactive; H9c2 TAG inh: inactive; Vif inh: inactive; SR-BI DiI inh: inactive

Results for COc1ccc(N=C2SC(C(=O)Nc3ccc4c(c3)OCO4)CC(=O)N2C)cc1 (configuration not stated) ?
SR-BI uptake up: inactive; A1 inh: inactive; H9c2 TAG inh: inactive; Vif inh: inactive; SR-BI DiI inh: inactive

How did O=C(N/N=C/c1ccccc1)c1ccc2c(c1)OCO2 do in these assays?
SR-BI uptake up: inactive; A1 inh: inactive; H9c2 TAG inh: inactive; Vif inh: inactive; SR-BI DiI inh: inactive

Results for Nc1nonc1-n1nnc(C(=O)N/N=C/c2ccccc2F)c1-c1cccs1 ?
SR-BI uptake up: inactive; A1 inh: inactive; Vif inh: inactive; SR-BI DiI inh: 74.4

What do the screens show for `COc1ccccc1NC(=O)c1ccc(NC(=O)CN2CCN(C(=O)c3ccco3)CC2)cc1`?
SR-BI uptake up: inactive; A1 inh: inactive; H9c2 TAG inh: inactive; SR-BI DiI inh: 79

How did CC1Cc2ccccc2N1C(=O)COC(=O)c1ccccc1NCCO (configuration not stated) do in these assays?
SR-BI uptake up: inactive; A1 inh: inactive; H9c2 TAG inh: inactive; Vif inh: 66; SR-BI DiI inh: inactive

What do the screens show for `CCOc1ccccc1NC(=O)NC1CCCc2ccccc21` (configuration not stated)?
SR-BI uptake up: inactive; A1 inh: inactive; H9c2 TAG inh: inactive; Vif inh: inactive; SR-BI DiI inh: 79

What do the screens show for `Cc1cc(NC(=O)c2cnn3c(C(F)(F)F)cc(-c4ccc(Br)cc4)nc23)no1`?
SR-BI uptake up: inactive; A1 inh: inactive; Vif inh: inactive; SR-BI DiI inh: 77

How did Oc1ccc(Cl)cc1/C=C/c1ccc2cccc(O)c2n1 do in these assays?
SR-BI uptake up: inactive; H9c2 TAG inh: inactive; Vif inh: inactive; SR-BI DiI inh: 74

How did O=C(Nc1ccccc1)Nc1cc(OCC(F)(F)F)cc(OCC(F)(F)F)c1 do in these assays?
SR-BI uptake up: inactive; Vif inh: inactive; SR-BI DiI inh: 92

What do the screens show for `Nc1ccc2c(c1)OC1(CCCC1)O2`?
SR-BI uptake up: inactive; A1 inh: inactive; H9c2 TAG inh: inactive; Vif inh: inactive; SR-BI DiI inh: inactive

How did O=C(N/N=C/c1ccc(O)cc1)c1cccc(C(F)(F)F)c1 do in these assays?
SR-BI uptake up: inactive; A1 inh: inactive; H9c2 TAG inh: inactive; Vif inh: inactive; SR-BI DiI inh: inactive

Results for C[C@H](C(=O)CC(=O)OC(C)(C)C)[C@H](O)c1ccccc1 ?
SR-BI uptake up: inactive; A1 inh: inactive; H9c2 TAG inh: inactive; Vif inh: inactive; SR-BI DiI inh: inactive

How did CCc1sc(C(=O)Nc2ccc(N3CCOCC3)cc2)cc1C do in these assays?
SR-BI uptake up: inactive; A1 inh: inactive; H9c2 TAG inh: inactive; Vif inh: inactive; SR-BI DiI inh: 74.7

How did O=C(Nc1ccccc1N1CCN(C(=O)c2ccccc2)CC1)c1cccc(Cl)c1 do in these assays?
A1 inh: inactive; H9c2 TAG inh: inactive; Vif inh: inactive

What do the screens show for `COc1ccc(-c2nnc(SCC(=O)N3CCCC3)o2)cc1OC`?
A1 inh: inactive

What do the screens show for `COc1ccccc1NC(=O)c1ccccc1C(=O)O`?
SR-BI uptake up: inactive; A1 inh: inactive; H9c2 TAG inh: inactive; Vif inh: inactive; SR-BI DiI inh: inactive

What do the screens show for `COc1cc([N+](=O)[O-])ccc1-c1ccc(/C=N\n2cnnc2)o1`?
SR-BI uptake up: inactive; A1 inh: inactive; Vif inh: 177; SR-BI DiI inh: inactive

Results for FC(F)Oc1ccc(NC(=S)NNc2ccnc3cc(Cl)ccc23)cc1 ?
SR-BI uptake up: inactive; A1 inh: inactive; H9c2 TAG inh: inactive; Vif inh: inactive; SR-BI DiI inh: 95

Results for CCOc1cccc(NC(=O)C2CC(=O)N(C)C(=Nc3ccccc3)S2)c1 (configuration not stated) ?
SR-BI uptake up: inactive; A1 inh: inactive; Vif inh: inactive; SR-BI DiI inh: 75

Results for C=CCN1C(=O)/C(=C2/Sc3ccccc3N2C)SC1=Nc1c(C)n[nH]c1C ?
SR-BI uptake up: inactive; A1 inh: inactive; Vif inh: inactive; SR-BI DiI inh: inactive

How did CCN1C(=O)C(CC(=O)Nc2ccccc2)S/C1=N\c1ccccn1 (configuration not stated) do in these assays?
SR-BI uptake up: inactive; A1 inh: inactive; H9c2 TAG inh: inactive; Vif inh: inactive; SR-BI DiI inh: 78

Results for Nc1nnn(CC(=O)N/N=C/c2ccc(Cl)cc2Cl)n1 ?
SR-BI uptake up: inactive; A1 inh: inactive; H9c2 TAG inh: inactive; Vif inh: inactive; SR-BI DiI inh: inactive

What do the screens show for `O=C1CCC(C(=O)OCc2cc(=O)oc3ccc4ccccc4c23)=NN1`?
SR-BI uptake up: inactive; A1 inh: inactive; H9c2 TAG inh: inactive; Vif inh: inactive; SR-BI DiI inh: inactive
